Calls of active or inactive are those of the source. No cut-off for these calls is given here.
Key:
Lactuca sativa [1] = test: Inhibition of seed germination in Lactuca sativa after 24 hrs; assay type: functional, organism-based
Spinacia oleracea [2] = test: Inhibition of seed germination in Spinacia oleracea at 100 uM after 24 hrs; assay type: functional
In short: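 Spinach cv. Jiromaru seeds sterilized with EtOH for 5 min and rinsed in running tap water for 2 h. Placed on filter paper wetted with 2 ml test solution in a Petri dish, held 2 days at 5 °C, then germinated 24 h at 22 °C under continuous light. Single-concentration test at 100 µM.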

Arabidopsis thaliana [3] = test: Inhibition of seed germination in Arabidopsis thaliana at 10 uM after 24 hrs; assay type: functional
In short: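 Arabidopsis Col-0 seeds, 25 per test, sterilized in 70% EtOH for 30 min then EtOH for 1 min. Seeds were soaked in 250 µl test solution and chilled 3 days at 5 °C in the dark, then germinated on filter paper under continuous light for 24 h at 22 °C. Scored as % with emerged radicle; run twice. Single-concentration test at 10 µM.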

Oryza sativa [4] = test: Inhibition of seedling elongation in Oryza sativa after 7 days
Oryza sativa [5] = test: Inhibition of seedling elongation in Oryza sativa at 100 uM after 7 days
Lactuca sativa [6] = test: Inhibition of seed germination in Lactuca sativa at 100 uM after 24 hrs; assay type: functional
Arabidopsis thaliana [7] = test: Inhibition of seed germination in Arabidopsis thaliana after 24 hrs; assay type: functional, organism-based
Spinacia oleracea [8] = test: Inhibition of seed germination in Spinacia oleracea at 100 uM after 24 hrs
Oryza sativa [9] = test: Metabolic stability in Oryza sativa seedling assessed as ABA-d6 release per mg of protein after 4 days by LC-MS; assay type: ADME, organism-based; conditions: in vivo, 96 h
[10] = biological target: T1, IAA-amino acid hydrolase ILR1-like 4 (Arabidopsis thaliana) (UniProt O04373); test: Activity at GST-tagged IAR3 of Arabidopsis thaliana assessed as ABA release per mg of protein after 7 hrs by HPLC
T1 sequence (whole entry): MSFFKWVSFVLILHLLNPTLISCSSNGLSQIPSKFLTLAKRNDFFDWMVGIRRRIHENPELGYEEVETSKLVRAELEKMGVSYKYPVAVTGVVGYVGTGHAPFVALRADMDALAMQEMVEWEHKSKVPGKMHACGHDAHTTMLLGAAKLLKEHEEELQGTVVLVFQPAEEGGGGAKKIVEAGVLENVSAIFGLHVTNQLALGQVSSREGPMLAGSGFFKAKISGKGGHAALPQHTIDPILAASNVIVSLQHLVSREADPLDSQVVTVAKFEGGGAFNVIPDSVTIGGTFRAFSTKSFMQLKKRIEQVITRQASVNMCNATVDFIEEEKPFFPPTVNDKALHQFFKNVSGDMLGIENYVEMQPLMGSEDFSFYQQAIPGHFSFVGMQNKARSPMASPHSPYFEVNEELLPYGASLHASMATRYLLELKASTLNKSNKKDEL
In short: (§1)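 Recombinant Arabidopsis GST-IAR3 expressed in E. coli BL21(DE3) (IPTG 50 µM, overnight at 18 °C) and purified on glutathione-agarose. Substrate at 1 mM was preincubated 5 min at 30 °C in 50 mM Tris-HCl pH 8.0 with 1 mM DTT and 1 mM MnCl2. Reaction started with 15 ng/µl enzyme at 30 °C, sampled up to 5 h (some substrates 7 or 24 h), quenched in MeOH/1% AcOH, cleaned on cartridge, HPLC at 254 nm.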

[11] = biological target: T1, IAA-amino acid hydrolase ILR1-like 4 (Arabidopsis thaliana); test: Activity at GST-tagged IAR3 of Arabidopsis thaliana assessed as ABA release per mg of protein after 5 hrs by HPLC; in short: as §1
[12] = Chemical stability of the compound at 25 degC after 7 days; assay type: physicochemical; conditions: 168 h
In short: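 Compound at 100 µM in 2 ml aqueous solution, prepared as for the rice growth assay, held in a capped glass tube at 25 °C under continuous light for 7 days, then analysed by reverse-phase HPLC.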

[13] = biological target: T1, IAA-amino acid hydrolase ILR1-like 4 (Arabidopsis thaliana); test: Activity at GST-tagged IAR3 of Arabidopsis thaliana assessed as IAA release per mg of protein after 5 hrs by HPLC; in short: as §1

SMILES	IC50 (Oryza sativa [4]) [µM]	inhibition at 100 µM (Oryza sativa [5]) [%]	also measured
CC1=CC(=O)CC(C)(C)[C@@]1(O)/C=C/C(C)=C\C(=O)O [(+)-ABSCISIC ACID]	2.1	100	IC50 (Lactuca sativa [1]): 5.7 µM; inhibition at 100 µM (Spinacia oleracea [2]): 100%; inhibition at 10 µM (Arabidopsis thaliana [3]): 100%; inhibition at 100 µM (Lactuca sativa [6]): 100%; IC50 (Arabidopsis thaliana [7]): 0.2 µM
CC1=CC(=O)CC(C)(C)[C@@]1(O)/C=C/C(C)=C\C(=O)N[C@@H](CCC(=O)O)C(=O)O			inhibition (Spinacia oleracea [8]): Active
[2H]C([2H])([2H])C1(C([2H])([2H])[2H])CC(=O)C=C(C)[C@]1(O)/C=C/C(C)=C\C(=O)N[C@@H](C)C(=O)O			Stability (Oryza sativa [9]): Unstable
CC1=CC(=O)CC(C)(C)[C@@]1(O)/C=C/C(C)=C\C(=O)N[C@@H](CC(N)=O)C(=O)O	9.3	> 80	Activity [10]: 19 nmol/h/mg
CC1=CC(=O)CC(C)(C)[C@@]1(O)/C=C/C(C)=C\C(=O)N[C@@H](CCC(N)=O)C(=O)O	8.3	> 80	inhibition (Spinacia oleracea [8]): Active
CC1=CC(=O)CC(C)(C)[C@@]1(O)/C=C/C(C)=C\C(=O)NCC(=O)O	5.7	> 80	Activity [11]: 230 nmol/h/mg
CC1=CC(=O)CC(C)(C)[C@@]1(O)/C=C/C(C)=C\C(=O)N[C@@H](CC(=O)O)C(=O)O	6.4	> 80	
[2H]C([2H])([2H])C1(C([2H])([2H])[2H])CC(=O)C=C(C)[C@]1(O)/C=C/C(C)=C\C(=O)N[C@H](C)C(=O)O			Stability (Oryza sativa [9]): Stable
CC1=CC(=O)CC(C)(C)[C@@]1(O)/C=C/C(C)=C\C(=O)N[C@@H](C)C(=O)O	7	> 80	Stability [12]: Stable; inhibition (Arabidopsis thaliana [3]): Active; Activity [11]: 310 nmol/h/mg
CC1=CC(=O)CC(C)(C)[C@@]1(O)/C=C/C(C)=C\C(=O)N[C@@H](CO)C(=O)O	13	> 80	
C[C@H](NC(=O)Cc1c[nH]c2ccccc12)C(=O)O			Activity [13]: 2100 nmol/h/mg
CSCC[C@H](NC(=O)/C=C(C)\C=C\[C@@]1(O)C(C)=CC(=O)CC1(C)C)C(=O)O	16	> 80	Activity [10]: 22 nmol/h/mg
